From ChEMBL document CHEMBL1149075, “Synthesis and evaluation of alkoxy-phenylamides and alkoxy-phenylimidazoles as potent sphingosine-1-phosphate receptor subtype-1 agonists” (Bioorg Med Chem Lett, 2009) come the findings set out here.

The species entered for assay [1] is Homo sapiens. As to the kind of experiment: Ratio of IC50 for human S1P3 receptor to IC50 for human S1P1 receptor.
The target in assay [2] is T1, Sphingosine 1-phosphate receptor 4 (Homo sapiens, UniProt O95977).
T1 sequence (O95977 whole entry): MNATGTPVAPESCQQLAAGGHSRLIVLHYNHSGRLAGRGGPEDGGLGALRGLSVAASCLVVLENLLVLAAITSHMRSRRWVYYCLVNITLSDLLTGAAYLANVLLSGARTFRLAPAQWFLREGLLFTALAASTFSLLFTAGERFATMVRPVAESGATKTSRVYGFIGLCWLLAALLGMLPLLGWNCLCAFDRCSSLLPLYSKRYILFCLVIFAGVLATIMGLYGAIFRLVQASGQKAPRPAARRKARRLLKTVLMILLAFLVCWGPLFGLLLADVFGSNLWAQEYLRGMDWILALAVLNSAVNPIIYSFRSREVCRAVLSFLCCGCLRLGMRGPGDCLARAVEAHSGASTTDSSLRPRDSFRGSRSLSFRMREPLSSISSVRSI
The assay can be described thus: Displacement of [33P]sphingosine-1-phosphate from human S1P4 receptor.

For assay [3], the target named is T2, Sphingosine 1-phosphate receptor 1 (Homo sapiens, UniProt P21453). The assay can be described thus: Agonist activity at human S1P1 receptor assessed as stimulation of [35S]GTPgammaS binding. It is filed as functional. (GTPγS is a poorly hydrolysed GTP analogue; its binding reports G protein activation.)
The target of assay [4] is Sphingosine 1-phosphate receptor 5 (Homo sapiens, UniProt Q9H228). As to the kind of experiment: Displacement of [33P]sphingosine-1-phosphate from human S1P5 receptor.
In assay [5] the target is T2, Sphingosine 1-phosphate receptor 1. The assay can be described thus: Displacement of [33P]sphingosine-1-phosphate from human S1P1 receptor.
In assay [6] the target is T3, Sphingosine 1-phosphate receptor 3 (Homo sapiens, UniProt Q99500). As to the kind of experiment: Agonist activity at human S1P3 receptor assessed as stimulation of [35S]GTPgammaS binding. It is filed as functional.
Assay [7] deals with T3, Sphingosine 1-phosphate receptor 3. The assay can be described thus: Displacement of [33P]sphingosine-1-phosphate from human S1P3 receptor.
The species entered for assay [8] is Homo sapiens. As to the kind of experiment: Ratio of EC50 for human S1P3 receptor to EC50 for human S1P1 receptor.
Assay [9] concerns Mus musculus. The assay can be described thus: Immunomodulatory activity in C57BL/6 mouse assessed as lymphopenia at 10 mg/kg, po after 6 hrs by complete blood count analysis. The assay is classed as functional. The method in brief:
(§1)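 Mice dosed orally with compound in 3% BSA vehicle; vehicle-only control group. Doses 0.3–10 mg/kg. At 6 h, isoflurane anesthesia, about 250 µl retro-orbital blood collected into EDTA tubes, mixed with anticoagulant, kept on tilt table, then complete blood count. Percent lymphopenia reported.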

In assay [10] the test system is Mus musculus. The assay can be described thus: Immunomodulatory activity in po dosed C57BL/6 mouse assessed as lymphopenia after 6 hrs by complete blood count analysis. The assay is classed as functional, organism-based. In outline:
as §1

Each structure is given as a SMILES string.

Chain of Sphingosine 1-phosphate receptor 5 (Q9H228 whole entry): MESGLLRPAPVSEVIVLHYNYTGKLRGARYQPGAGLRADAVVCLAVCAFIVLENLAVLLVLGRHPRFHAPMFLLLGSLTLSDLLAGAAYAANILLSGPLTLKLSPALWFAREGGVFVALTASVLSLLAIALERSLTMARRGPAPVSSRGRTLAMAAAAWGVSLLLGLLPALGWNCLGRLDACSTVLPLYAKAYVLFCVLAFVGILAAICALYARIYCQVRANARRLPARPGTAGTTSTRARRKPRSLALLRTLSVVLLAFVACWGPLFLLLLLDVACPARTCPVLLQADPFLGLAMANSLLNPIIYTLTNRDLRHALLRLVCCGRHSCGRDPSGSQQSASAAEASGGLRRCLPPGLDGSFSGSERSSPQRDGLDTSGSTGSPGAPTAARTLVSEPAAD
T2 sequence (P21453 whole entry): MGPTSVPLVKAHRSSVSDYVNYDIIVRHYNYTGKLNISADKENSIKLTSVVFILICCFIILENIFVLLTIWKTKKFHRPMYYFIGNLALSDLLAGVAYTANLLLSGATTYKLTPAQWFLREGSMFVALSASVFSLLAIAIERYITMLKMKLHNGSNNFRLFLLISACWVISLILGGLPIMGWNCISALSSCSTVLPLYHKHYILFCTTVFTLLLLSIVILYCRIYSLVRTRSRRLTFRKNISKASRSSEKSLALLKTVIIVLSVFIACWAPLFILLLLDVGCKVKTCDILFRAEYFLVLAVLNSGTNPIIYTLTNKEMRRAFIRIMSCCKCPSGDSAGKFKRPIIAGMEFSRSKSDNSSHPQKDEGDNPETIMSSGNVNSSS
T3 sequence (Q99500 whole entry): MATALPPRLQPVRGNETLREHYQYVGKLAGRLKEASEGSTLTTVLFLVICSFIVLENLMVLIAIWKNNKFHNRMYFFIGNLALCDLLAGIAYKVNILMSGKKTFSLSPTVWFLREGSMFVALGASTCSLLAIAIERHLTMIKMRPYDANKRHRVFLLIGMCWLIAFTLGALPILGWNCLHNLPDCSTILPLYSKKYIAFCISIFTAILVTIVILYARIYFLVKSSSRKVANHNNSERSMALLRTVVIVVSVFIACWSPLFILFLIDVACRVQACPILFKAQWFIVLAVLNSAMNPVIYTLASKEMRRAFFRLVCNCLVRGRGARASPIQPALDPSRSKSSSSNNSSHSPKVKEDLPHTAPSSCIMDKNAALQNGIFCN

Turning to `CCCCCCCCOc1ccc(-c2c[nH]c([C@@](C)(N)COP(=O)(O)O)n2)cc1F`, in the assay filed under Homo sapiens [1], the Ratio IC50 came to 16.5. Besides, the IC50 (commonly the concentration that inhibits the measured activity by half) in assay [2] came to 1.9 nM; in assay [4], 1.1 nM; in [5] it was 0.35 nM; in assay [7], 5.8 nM. The EC50 (in general, the concentration that produces a half-maximal response) was found to be 0.45 nM in assay [3] and 10.8 nM in assay [6]. Besides, the Ratio EC50 in the assay listed under Homo sapiens [8] stood at 24.
Take `CCCCCCCCc1ccc(NC(=O)[C@@](C)(N)CO)cc1`: the Activity in the assay on Mus musculus [9] was found to be 36%.
As for `CCCCCCCCOc1ccc(NC(=O)[C@@](C)(N)COP(=O)(O)O)cc1`, in the assay listed under Homo sapiens [1], the Ratio IC50 is 8.1. The IC50 worked out at 4 nM in [2], 8.8 nM in assay [4], 0.73 nM in [5] and 5.9 nM in assay [7]. Also, the EC50 in assay [3] stood at 2.4 nM; in assay [6], 16.3 nM. Further, the Ratio EC50 in the assay filed under Homo sapiens [8] is 6.9.
As for `CCCCCCCCOc1ccc(-c2c[nH]c([C@@](C)(N)CO)n2)cc1`, the Activity in the assay on Mus musculus [9] was 83%.
For `CCCCCCCCOc1ccc(NC(=O)[C@@](C)(N)COP(=O)(O)O)c(F)c1`, the Ratio IC50 in the assay listed under Homo sapiens [1] was found to be 10.2. Further, the IC50 in assay [2] was 1.8 nM; in assay [4], 3.2 nM; in [5], 0.35 nM; in assay [7], 3.6 nM. The EC50 in [3] amounted to 2.1 nM; in assay [6] it was 9.8 nM. Besides, in the assay listed under Homo sapiens [8], the Ratio EC50 was determined as 4.7.
With `CCCCCCCOc1ccc(NC(=O)[C@@](C)(N)CO)cc1`, the Activity with Mus musculus [9] is given as 72%.
Same read-out and setting: then `CCCCCCCCOc1ccc(NC(=O)[C@@](C)(N)CO)cc1F`, with 65%.
For `CCCCCCCCCCCCC/C=C/[C@@H](O)[C@@H](N)COP(=O)(O)O`, the IC50 in assay [2] amounted to 2.4 nM; in assay [5], 0.47 nM; in [7], 0.66 nM. The EC50 in assay [3] came out at 7.9 nM; in assay [6] it was 3 nM.
In the case of `CCCCCCCCOc1ccc(NC(=O)[C@@](C)(N)COP(=O)(O)O)cc1F`, the Ratio IC50 in the assay filed under Homo sapiens [1] came to 42. The IC50 amounted to 3.5 nM in assay [2], 6.9 nM in assay [4], 0.14 nM in assay [5] and 5.9 nM in assay [7]. The values for the EC50 in assay [3] and in assay [6] were 1.1 nM and 10.1 nM, respectively. In the assay filed under Homo sapiens [8], the Ratio EC50 came out at 9.2.
`CCCCCCCCOc1ccc(-c2c[nH]c([C@@](C)(N)CO)n2)cc1F`: the Activity with Mus musculus [9] was 70%.
For `CCCCCCCCOc1ccc(NC(=O)[C@@](C)(N)CO)c(F)c1`, the Activity in the assay on Mus musculus [9] was found to be 66%.
Same read-out and setting: then `CCCCCCCCOc1ccc(-c2c[nH]c([C@@](C)(N)CO)n2)c(F)c1`, with 81%.
On to `CCCCCCCCOc1ccc(NC(=O)[C@@](C)(N)CO)cc1`, for which the values for the Activity with Mus musculus [9] and in the assay with Mus musculus [10] were 78% and “Dose-dependent effect”, respectively.
Regarding `CCCCCCCOc1ccc(-c2c[nH]c([C@@](C)(N)CO)n2)cc1`, the Activity with Mus musculus [9] is recorded as 74%.
In the case of `CCCCCCCCOc1ccc(-c2c[nH]c([C@@](C)(N)COP(=O)(O)O)n2)cc1`, the Ratio IC50 in the assay filed under Homo sapiens [1] is 20.3. Further, the IC50 in assay [2] stood at 1.1 nM; in [4], 1.4 nM; in assay [5], 0.26 nM; in assay [7], 5.3 nM. In addition, the EC50 in assay [3] turned out to be 0.55 nM; in assay [6], 14.8 nM. Besides, in the assay listed under Homo sapiens [8], the Ratio EC50 is 26.9.
